# In ChEMBL document CHEMBL4665734, “Optimization of globomycin analogs as novel gram-negative antibiotics” (Bioorg Med Chem Lett, 2020):
# Starred links: 1 amine or outer side, 2 acyl side, 3 side chain; linkers in the order of their positions; H or OH if unused. Non-standard residues stand in square brackets, D forms with d. Residues, ends and D or L forms follow the SMILES beside them. Groups on a side chain read outwards from the residue. *: point of attachment. X1 = CCCCCC[C@@H](OC[C@@H](C)N[*:1])[C@@H](C)C(=O)[*:2]; Gly(cHept) = N[C@H](C(=O)O)C1CCCCCC1; Propyl(3-guanidino) = N=C(N)NCCC*; NMeL = CN[C@@H](CC(C)C)C(=O)O; Chg = N[C@H](C(=O)O)C1CCCCC1; NMeNva = CCC[C@H](NC)C(=O)O; Propyl(3-NMe2) = CN(C)CCC*; X13 = N[C@H]1C[C@H](N*)C1; hSer = N[C@@H](CCO)C(=O)O; X14 = NCCN1CC[C@H](*)C1; Dap = NC[C@H](N)C(=O)O; Propyl(3-NH2) = NCCC*; CO = O=C([*:1])[*:2]; X12 = NCC(CN)*; X11 = NCCCC*
# Legend:
# Escherichia coli = assay: Inhibition of LspA in Escherichia coli CFT073imp4213 harboring outer membrane-permeable mutant assessed as inhibition of bacterial growth
# Outline: (§1)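 Read-out is the minimum inhibitory concentration, reported in µM.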
# [1] = Stability of the compound in mouse plasma assessed as parent compound remaining after 24 hrs; type: ADME, cell-free; conditions: read-out: Stabilty
# Outline: (§2)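 Test compound incubated for 24 hour in human, rat or mouse plasma. Stability is reported as the percentage of parent compound remaining.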
# [2] = Growth inhibition of Staphylococcus aureus USA300
# Escherichia coli CFT073 = assay: Inhibition of LspA in wild type Escherichia coli CFT073 assessed as inhibition of bacterial growth; outline: as §1
# [3] = Stability of the compound in human plasma assessed as parent compound remaining after 24 hrs; type: ADME, cell-free; conditions: read-out: Stabilty; outline: as §2
# [4] = Lipophilicity, logD of the compound at pH 7.4; conditions: buffer, pH 7.4, logD
compound,measurement,setting,value
CCCCCC[C@H]1OC[C@@H](C)NC(=O)[C@H]([C@H](C)O)NC(=O)[C@H](CN)NC(=O)[C@H](C2CCCCC2)NC(=O)[C@H](CC(C)C)N(C)C(=O)[C@@H]1C,MIC,Escherichia coli,0.034 µM
same,remaining at 24 h,[1],94%
same,MIC,[2],71 µM
same,MIC,Escherichia coli CFT073,2.9 µM
same,remaining at 24 h,[3],93%
CCCCCC[C@H]1OCCCNC(=O)[C@H]([C@H](C)O)NC(=O)[C@H](CN)NC(=O)[C@H](C2CCCCC2)NC(=O)[C@H](CC(C)C)N(C)C(=O)[C@@H]1C,MIC,Escherichia coli,0.39 µM
same,remaining at 24 h,[1],101%
same,MIC,[2],100 µM
same,MIC,Escherichia coli CFT073,12 µM
same,remaining at 24 h,[3],96%
CCCCCC[C@H]1OC[C@H](C)NC(=O)[C@H]([C@H](C)O)NC(=O)[C@H](CN)NC(=O)[C@H](C2CCCCC2)NC(=O)[C@H](CC(C)C)N(C)C(=O)[C@@H]1C,MIC,Escherichia coli,1 µM
same,remaining at 24 h,[1],93%
same,MIC,[2],71 µM
same,MIC,Escherichia coli CFT073,84 µM
same,remaining at 24 h,[3],88%
CCCCCC[C@H]1OC[C@@H](C)NC(=O)[C@H](COCCCN)NC(=O)[C@H](CN)NC(=O)[C@H](C2CCCCC2)NC(=O)[C@H](CC(C)C)N(C)C(=O)[C@@H]1C (cyclo([Chg][Dap]S(Propyl(3-NH2))[X1][NMeL])),MIC,Escherichia coli,0.28 µM
same,logD,[4],1.5
same,MIC,[2],100 µM
same,MIC,Escherichia coli CFT073,11 µM
CCCCCC[C@H]1OC[C@@H](C)NC(=O)[C@H](COCCCN(C)C)NC(=O)[C@H](CN)NC(=O)[C@H](C2CCCCC2)NC(=O)[C@H](CC(C)C)N(C)C(=O)[C@@H]1C (cyclo([Chg][Dap]S(Propyl(3-NMe2))[X1][NMeL])),MIC,Escherichia coli,0.39 µM
same,logD,[4],2.1
same,MIC,[2],100 µM
same,MIC,Escherichia coli CFT073,25 µM
CCCCCC[C@H]1OC[C@@H](C)NC(=O)[C@H](COCCCNC(=N)N)NC(=O)[C@H](CN)NC(=O)[C@H](C2CCCCC2)NC(=O)[C@H](CC(C)C)N(C)C(=O)[C@@H]1C (cyclo([Chg][Dap]S(Propyl(3-guanidino))[X1][NMeL])),MIC,Escherichia coli,0.2 µM
same,logD,[4],2
same,MIC,[2],5 µM
same,MIC,Escherichia coli CFT073,4.4 µM
CCCCCC[C@H]1OC[C@@H](C)NC(=O)[C@H](COCCCCN)NC(=O)[C@H](CN)NC(=O)[C@H](C2CCCCC2)NC(=O)[C@H](CC(C)C)N(C)C(=O)[C@@H]1C (cyclo([Chg][Dap]S(X11)[X1][NMeL])),MIC,Escherichia coli,0.18 µM
same,logD,[4],1.7
same,MIC,[2],56 µM
same,MIC,Escherichia coli CFT073,7 µM
CCCCCC[C@H]1OC[C@@H](C)NC(=O)[C@H](COCCCCN)NC(=O)[C@H](CN)NC(=O)[C@H](C2CCCCCC2)NC(=O)[C@H](CCC)N(C)C(=O)[C@@H]1C (cyclo([Dap]S(X11)[X1][NMeNva][Gly(cHept)])),MIC,Escherichia coli,0.14 µM
same,logD,[4],1.8
same,MIC,[2],71 µM
same,MIC,Escherichia coli CFT073,6.3 µM
CCCCCC[C@H]1OC[C@@H](C)NC(=O)[C@H](COC(CN)CN)NC(=O)[C@H](CN)NC(=O)[C@H](C2CCCCCC2)NC(=O)[C@H](CCC)N(C)C(=O)[C@@H]1C (cyclo([Dap]S(X12)[X1][NMeNva][Gly(cHept)])),MIC,Escherichia coli,0.55 µM
same,logD,[4],1.1
same,MIC,[2],50 µM
same,MIC,Escherichia coli CFT073,3.1 µM
CCCCCC[C@H]1OC[C@@H](C)NC(=O)[C@H](CO[C@H]2CCN(CCN)C2)NC(=O)[C@H](CN)NC(=O)[C@H](C2CCCCCC2)NC(=O)[C@H](CCC)N(C)C(=O)[C@@H]1C (cyclo([Dap]S(X14)[X1][NMeNva][Gly(cHept)])),MIC,Escherichia coli,0.2 µM
same,logD,[4],1.6
same,MIC,[2],100 µM
same,MIC,Escherichia coli CFT073,6.3 µM
CCCCCC[C@H]1OC[C@@H](C)NC(=O)[C@H](CNC(=O)N[C@H]2C[C@H](N)C2)NC(=O)[C@H](CN)NC(=O)[C@H](C2CCCCCC2)NC(=O)[C@H](CCC)N(C)C(=O)[C@@H]1C (cyclo([Dap][Dap]([CO-X13])[X1][NMeNva][Gly(cHept)])),MIC,Escherichia coli,0.39 µM
same,logD,[4],1.5
same,MIC,[2],71 µM
same,MIC,Escherichia coli CFT073,12 µM
CCCCCC[C@H]1OC[C@@H](C)NC(=O)[C@H](CCOCCCN)NC(=O)[C@H](CN)NC(=O)[C@H](C2CCCCCC2)NC(=O)[C@H](CCC)N(C)C(=O)[C@@H]1C (cyclo([Dap][hSer](Propyl(3-NH2))[X1][NMeNva][Gly(cHept)])),MIC,Escherichia coli,0.2 µM
same,logD,[4],1.7
same,MIC,[2],100 µM
same,MIC,Escherichia coli CFT073,8.8 µM
